# Data reported in ChEMBL document CHEMBL1914406, “Inhibitory effect of novel 5-O-acyl juglones on mammalian DNA polymerase activity, cancer cell growth and inflammatory response” (Bioorg Med Chem, 2011).
# Activity calls are given as the source filed them. The calls are words filed in the database; no cut-off is given here.
# Key:
# [1] = biological target: T1, DNA polymerase kappa (Homo sapiens) (UniProt Q9UBT6); experiment: Inhibition of C-terminal His6-tagged human DNA polymerase kappa (amino acids 1 to 560) using bovine deoxyribonuclease 1-treated DNA and dNTP as the DNA template-primer and nucleotide substrate at 10 uM after 60 mins
# T1 sequence (whole entry): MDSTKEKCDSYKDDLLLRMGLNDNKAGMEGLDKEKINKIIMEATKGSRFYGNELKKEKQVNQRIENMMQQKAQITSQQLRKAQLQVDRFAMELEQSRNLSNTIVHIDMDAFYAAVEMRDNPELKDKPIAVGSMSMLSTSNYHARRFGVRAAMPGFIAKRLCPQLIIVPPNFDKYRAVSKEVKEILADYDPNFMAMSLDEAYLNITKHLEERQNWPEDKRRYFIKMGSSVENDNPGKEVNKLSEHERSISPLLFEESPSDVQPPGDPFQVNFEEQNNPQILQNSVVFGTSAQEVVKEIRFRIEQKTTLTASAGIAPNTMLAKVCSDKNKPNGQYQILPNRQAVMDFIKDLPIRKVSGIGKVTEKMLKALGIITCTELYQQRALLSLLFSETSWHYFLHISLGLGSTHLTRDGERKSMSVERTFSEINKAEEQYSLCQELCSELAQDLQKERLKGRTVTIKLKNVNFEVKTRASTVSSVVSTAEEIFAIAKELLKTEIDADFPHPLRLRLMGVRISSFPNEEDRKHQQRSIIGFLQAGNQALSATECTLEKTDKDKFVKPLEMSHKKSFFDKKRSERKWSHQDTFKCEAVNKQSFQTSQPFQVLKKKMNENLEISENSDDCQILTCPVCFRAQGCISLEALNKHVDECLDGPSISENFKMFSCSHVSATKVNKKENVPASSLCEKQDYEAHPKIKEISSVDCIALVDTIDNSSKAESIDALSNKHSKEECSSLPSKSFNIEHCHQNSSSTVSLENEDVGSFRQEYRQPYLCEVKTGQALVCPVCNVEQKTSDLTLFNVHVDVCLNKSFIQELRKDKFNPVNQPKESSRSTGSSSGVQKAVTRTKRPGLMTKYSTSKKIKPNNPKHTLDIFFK
# Bos taurus [2] = organism: Bos taurus; experiment: Inhibition of calf DNA polymerase alpha using poly(dA)/oligo(dT)18 (A/T = 2/1) and dTTP as the DNA template-primer and nucleotide substrate at 10 uM after 60 mins
# In short: (§1)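 Compound in DMSO, sonicated 30 s. Premixed 0 °C, 10 min with enzyme (0.05 units) in 50 mM Tris-HCl pH 7.5, 1 mM DTT, 50% glycerol, 0.1 mM EDTA, then added to standard reaction mixture. Template-primers: poly(dA)/oligo(dT)18 (2/1) for pols, oligo(dT)18 for TdT, poly(rA)/oligo(dT)18 for HIV-1 RT, with [3H]dTTP. 60 min at 37 °C (Taq 74 °C). Activity relative to no-inhibitor control; mean ± SE of three experiments.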
# [3] = biological target: T1, DNA polymerase kappa (Homo sapiens); experiment: Inhibition of C-terminal His6-tagged human DNA polymerase kappa (amino acids 1 to 560) using poly(dA)/oligo(dT)18 (A/T = 2/1) and dTTP as the DNA template-primer and nucleotide substrate at 10 uM after 60 mins
# Homo sapiens [4] = organism: Homo sapiens; experiment: Inhibition of histidine-tagged human DNA polymerase gamma using bovine deoxyribonuclease 1-treated DNA and dNTP as the DNA template-primer and nucleotide substrate at 10 uM after 60 mins
# Homo sapiens [5] = organism: Homo sapiens; experiment: Inhibition of histidine-tagged human DNA polymerase gamma using poly(dA)/oligo(dT)18 (A/T = 2/1) and dTTP as the DNA template-primer and nucleotide substrate at 10 uM after 60 mins; in short: as §1
# [6] = biological target: T2, DNA polymerase lambda (Homo sapiens) (UniProt Q9UGP5); experiment: Inhibition of recombinant His-tagged human DNA polymerase lambda using poly(dA)/oligo(dT)18 (A/T = 2/1) and dTTP as the DNA template-primer and nucleotide substrate at 10 uM after 60 mins; in short: as §1
# T2 sequence (whole entry): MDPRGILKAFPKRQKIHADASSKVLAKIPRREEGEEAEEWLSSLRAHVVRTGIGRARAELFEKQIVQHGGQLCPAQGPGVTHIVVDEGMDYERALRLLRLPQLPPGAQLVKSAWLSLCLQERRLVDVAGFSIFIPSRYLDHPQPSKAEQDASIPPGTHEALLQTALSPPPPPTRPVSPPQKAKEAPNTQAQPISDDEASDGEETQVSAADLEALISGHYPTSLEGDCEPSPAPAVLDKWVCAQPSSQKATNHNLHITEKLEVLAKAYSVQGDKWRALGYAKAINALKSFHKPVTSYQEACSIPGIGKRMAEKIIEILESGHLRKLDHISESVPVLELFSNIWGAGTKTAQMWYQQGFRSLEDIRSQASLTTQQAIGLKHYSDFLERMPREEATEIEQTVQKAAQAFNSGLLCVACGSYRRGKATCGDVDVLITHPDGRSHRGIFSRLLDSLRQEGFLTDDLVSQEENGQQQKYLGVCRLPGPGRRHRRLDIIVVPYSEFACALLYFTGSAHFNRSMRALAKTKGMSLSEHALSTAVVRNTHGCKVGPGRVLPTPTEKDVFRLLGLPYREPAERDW
# [7] = biological target: T2, DNA polymerase lambda (Homo sapiens); experiment: Inhibition of recombinant His-tagged human DNA polymerase lambda using bovine deoxyribonuclease 1-treated DNA and dNTP as the DNA template-primer and nucleotide substrate at 10 uM after 60 mins
# Nucleic Acid = experiment: Binding affinity to DNA assessed as thermal transition of DNA relative to control; assay type: nucleic-acid assay
# [8] = Cytotoxicity against mouse RAW264.7 cells; assay type: cell-based; details: read-out: LD50 (the source's name)
# Mus musculus = experiment: Antiinflammatory activity in mouse assessed as inhibition of TPA-induced mouse ear edema at 500 ug/ear administered 30 mins before TPA challenge measured after 7 hrs relative to untreated control; assay type: functional, organism-based
# In short: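 Compound (500 µg) applied to one mouse ear; 30 min later TPA (0.5 µg) applied to both ears. Edema scored after 7 h and expressed as percentage of edema. Mean ± SE, n = 6.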
# RAW264.7 [9] = experiment: Cytotoxicity against mouse RAW264.7 cells at 5 uM; assay type: cell-based; details: raw264.7, 5 µM
# Bos taurus [10] = organism: Bos taurus; experiment: Inhibition of calf DNA polymerase alpha using bovine deoxyribonuclease 1-treated DNA and dNTP as the DNA template-primer and nucleotide substrate at 10 uM after 60 mins
# RAW264.7 [11] = experiment: Antiinflammatory activity in mouse RAW264.7 cells assessed as inhibition of LPS-induced TNFalpha secretion at 5 uM treated 30 mins before LPS challenge measured after 24 hrs by ELISA; assay type: functional, cell-based
# In short: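 RAW264.7 cells in MEM with 4.5 g/L glucose, 10% FCS, 5 mM L-glutamine, at 37 °C in 5% CO2. Seeded at 5 × 10⁴ cells/well and grown 24 h. Compound (final 1 and 5 µM) given 30 min before 100 ng/mL LPS. After 24 h, TNF-α in the medium measured by ELISA, relative to the no-compound value (100%). Mean ± SE, n = 4.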
# HCT-116 = experiment: Cytotoxicity against human HCT116 cells by WST-1 assay; assay type: functional, cell-based
# In short: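 HCT116 colon carcinoma cells (ATCC) grown in McCoy's 5A with 10% FBS, penicillin and streptomycin, 37 °C, 5% CO2. Plated at 1 × 10⁴ cells/well together with compound, which was diluted from a 10 mM DMSO stock into medium (final 0.5% DMSO). Incubated 24 h. Viability read by WST-1, expressed relative to untreated cells.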
Compound,inhibition [1],inhibition (Bos taurus [2]),inhibition [3],inhibition (Homo sapiens [4]),inhibition (Homo sapiens [5]),inhibition [6],inhibition [7],Activity (Nucleic Acid),CC50 [8] [µM],Activity (Mus musculus),Activity (RAW264.7 [9]),inhibition (Bos taurus [10]),Activity (RAW264.7 [11]),Activity (HCT-116)
CC(=O)Oc1cccc2c1C(=O)C=CC2=O,Active,Active,Active,Active,Active,Active,Active,inactive,> 10,Active,Non-toxic,Active,,
CC/C=C\C/C=C\C/C=C\C/C=C\C/C=C\C/C=C\CCC(=O)O [DOCONEXENT],inactive,inactive,inactive,inactive,inactive,inactive,inactive,,> 10,inactive,Non-toxic,inactive,inactive,inactive
CCCCCCCC/C=C\CCCCCCCC(=O)O [OLEIC ACID],inactive,inactive,inactive,inactive,inactive,inactive,inactive,,> 10,inactive,Non-toxic,inactive,inactive,inactive
CC(=O)O [ACETIC ACID],inactive,inactive,inactive,inactive,inactive,inactive,inactive,,> 10,inactive,Non-toxic,inactive,inactive,inactive
CCCCC/C=C\C/C=C\CCCCCCCC(=O)O [LINOLEIC ACID],inactive,inactive,inactive,inactive,inactive,inactive,inactive,,> 10,inactive,Non-toxic,inactive,inactive,inactive
CCC(=O)O [PROPIONIC ACID],inactive,inactive,inactive,inactive,inactive,inactive,inactive,,> 10,inactive,Non-toxic,inactive,inactive,inactive
CCCCCC(=O)O [HEXANOATE],inactive,inactive,inactive,inactive,inactive,inactive,inactive,,> 10,inactive,Non-toxic,inactive,inactive,inactive
CC1=CC(=O)c2ccccc2C1=O,,,,Active,Active,,,,,,,,,
CC/C=C\C/C=C\C/C=C\CCCCCCCC(=O)O [LINOLENIC ACID],inactive,inactive,inactive,inactive,inactive,inactive,inactive,,> 10,inactive,Non-toxic,inactive,inactive,inactive
CCCCCCCCCCCC(=O)O [DODECANOATE],inactive,inactive,inactive,inactive,inactive,inactive,inactive,,> 10,inactive,Non-toxic,inactive,inactive,inactive
CC/C=C\C/C=C\C/C=C\C/C=C\C/C=C\CCCC(=O)O [ICOSAPENT],inactive,inactive,inactive,inactive,inactive,inactive,inactive,,> 10,inactive,Non-toxic,inactive,inactive,inactive
CCCCCCCCCCCCCCCCCC(=O)O [STEARIC ACID],inactive,inactive,inactive,inactive,inactive,inactive,inactive,,> 10,inactive,Non-toxic,inactive,inactive,inactive
